Data set [1] has as its system Liver microsome. The data set can be described thus: Metabolic stability in human liver microsomes assessed as compound remaining. Format: ADME. The method, boiled down: (§1)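 Liver microsome stability: percent of compound remaining after incubation with […] (3 µM microsomes in some cases).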
The next data set relates to Platelet. The data set can be described thus: Inhibition of ADP-induced platelet aggregation in platelet-rich human plasma. It is filed as functional. The method, boiled down:
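Human platelet-rich plasma; aggregation triggered by 10 µM ADP; IC50 determined.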

The next data set deals with P2Y purinoceptor 1 (Homo sapiens, UniProt P47900). Description: Antagonist activity at P2Y1 receptor in human platelets by FLIPR assay in presence of 2-methylthio-ADP. In short, it runs like this:
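Washed human platelets with endogenous P2Y1; calcium signalling read by FLIPR with reduced protein (~0.1% BSA); agonist 2-methylthio-ADP at 1 µM; IC50 given as mean ± SD.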

The subject of data set [2] is Liver microsome. The data set can be described thus: Metabolic stability in rat liver microsomes assessed as compound remaining. It is filed as ADME. In short, it runs like this: as §1
The test system of data set [3] is Rattus norvegicus. Description: Antithrombotic activity in po dosed pentobarbital anesthetized rat assessed as reduction in FeCl2-induced thrombus weight administered 1 hr prior to FeCl2 challenge.
The test system of data set [4] is Rattus norvegicus. Description: Toxicity in rat assessed as prolongation of cuticle bleeding time at 10 mg/kg, po relative to control. Format: organism-based. On the set-up: dose 10 mg/kg, route oral. The note with it: in vivo. In short, it runs like this:
(§2)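 Pentobarbital-anesthetized rats dosed by oral gavage 1 h before bleeding-time induction. Vehicle was 1 ml/kg of 10% N,N-dimethylacetamide/90% dextrose 5% water, and compound was given at 0.3, 1, 3 and 10 mg/kg. Cuticle and mesenteric bleeding times were measured and expressed as fold prolongation relative to vehicle. Group sizes were indicated per group.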

In data set [5] the test system is Rattus norvegicus. Description: Antithrombotic activity in pentobarbital anesthetized rat assessed as reduction in FeCl2-induced thrombus weight at 10 mg/kg, po administered 1 hr prior to FeCl2 challenge. It is filed as functional. Details: scale not given: the % may be the effect or the level left. In short, it runs like this:
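Pentobarbital-anesthetized rats; vehicle (1 ml/kg of 10% N,N-dimethylacetamide/90% dextrose 5% water) or 0.3, 1, 3, 10 mg/kg by oral gavage 1 h before FeCl2-induced carotid thrombosis or cuticle/mesenteric bleeding time. End points were thrombus weight and blood flow. Blood was drawn at the end of the thrombosis protocol for ex vivo aggregation. ID50 values derived; SEM reported.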

Data set [6] relates to Rattus norvegicus. Description: Toxicity in rat assessed as prolongation of mesentric bleeding time at 10 mg/kg, po relative to control. Format: organism-based. Details: dose 10 mg/kg, route oral. The note with it: in vivo. The method, boiled down: as §2

Chain of P2Y purinoceptor 1 (P47900 whole entry): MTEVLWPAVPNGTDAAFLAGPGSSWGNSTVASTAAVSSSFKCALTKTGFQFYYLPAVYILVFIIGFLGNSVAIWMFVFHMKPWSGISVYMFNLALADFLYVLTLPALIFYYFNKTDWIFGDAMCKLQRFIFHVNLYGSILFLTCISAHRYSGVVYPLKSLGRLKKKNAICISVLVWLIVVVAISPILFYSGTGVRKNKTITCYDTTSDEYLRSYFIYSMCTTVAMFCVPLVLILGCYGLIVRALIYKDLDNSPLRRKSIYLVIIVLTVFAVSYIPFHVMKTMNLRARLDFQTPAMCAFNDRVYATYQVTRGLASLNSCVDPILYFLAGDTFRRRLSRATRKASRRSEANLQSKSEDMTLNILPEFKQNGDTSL

Consider `CC(C)(C)CN1CCC2(CC1)CN(c1ccccc1NC(=O)Nc1nc3ccc(Cl)cc3s1)c1c(O)ccc(Cl)c12`, for which the values for the Stability in the data set on Liver microsome [1] and in the data set on Liver microsome [2] were 96% and 93%, respectively. The IC50 – broadly, the concentration at which inhibition is half-maximal – amounted to 320 nM in the data set on Platelet and 0.17 nM on P2Y purinoceptor 1.

On to `CC(C)(C)CN1CCC2(CC1)CN(c1ccccc1NC(=O)Nc1csc(Cl)n1)c1c(O)ccc(Cl)c12`, for which the Stability was determined as 87% in the data set with Liver microsome [1] and 66% in the data set on Liver microsome [2]. Moreover, the IC50 in the data set on Platelet was found to be 170 nM; at P2Y purinoceptor 1, 0.03 nM.

On to `CC(C)(C)CN1CCC2(CC1)CN(c1ccccc1NC(=O)Nc1ccc(OC(F)(F)F)cc1)c1ccccc12`, for which the IC50 with Rattus norvegicus [3] came to 470 nM.

Regarding `CC(C)(C)CN1CCC2(CC1)CN(c1ccccc1NC(=O)Nc1nc3ccc(F)cc3s1)c1c(O)ccc(Cl)c12`, the Stability turned out to be 100% with Liver microsome [1] and 89% with Liver microsome [2]. Also, the half-maximal inhibitory concentration (IC50) with Platelet worked out at 230 nM; on P2Y purinoceptor 1, 0.06 nM.

For the compound `CC(C)(C)CN1CCC2(CC1)CN(c1ccccc1NC(=O)Nc1ccc(OC(F)(F)F)cc1)c1c(O)ccc(C#N)c12`, the Stability in the data set with Liver microsome [1] was determined as 59%; in the data set on Liver microsome [2], 51%. The half-maximal inhibitory concentration (IC50) stood at 1100 nM with Platelet and 0.04 nM at P2Y purinoceptor 1.

Take `CN(C)S(=O)(=O)c1ccc(O)c2c1C1(CCN(CC(C)(C)C)CC1)CN2c1ccccc1NC(=O)Nc1ccc(OC(F)(F)F)cc1`: the Stability in the data set with Liver microsome [1] was determined as 21%; with Liver microsome [2], 75%. The figures for the IC50 in the data set with Platelet and on P2Y purinoceptor 1 were 420 nM and 0.13 nM, respectively.

Consider `CC(C)(C)CN1CCC2(CC1)CN(c1ccccc1NC(=O)Nc1ccc(OC(F)(F)F)cc1)c1cc(O)ccc12`, for which, on P2Y purinoceptor 1, the IC50 is 4.6 nM.

In the case of `COC(=O)[C@H](c1ccccc1Cl)N1CCc2sccc2C1` [CLOPIDOGREL], the “fold change (FC)” value came to 6.2 with Rattus norvegicus [4] and 8.2 in the data set with Rattus norvegicus [6]. In addition, the Activity with Rattus norvegicus [5] came out at 67%.

The values above are taken from ChEMBL document CHEMBL3286275, “Identification of 1-{2-[4-chloro-1'-(2,2-dimethylpropyl)-7-hydroxy-1,2-dihydrospiro[indole-3,4'-piperidine]-1-yl]phenyl}-3-{5-chloro-[1,3]thiazolo[5,4-b]pyridin-2-yl}urea, a potent, efficacious and orally bioavailable P2Y(1) antagonist as an antiplatelet agent” (Bioorg Med Chem Lett, 2014).
